Here are results for 8 molecules from ChEMBL document CHEMBL1139934, “Synthesis and biological activity of imidazopyridine anticoccidial agents: part I” (Eur J Med Chem, 2007).

Structures are written as SMILES.

In test [1] the test system is Eimeria acervulina. Briefly: Anticococcidal activity against Eimeria acervulina in Chick assessed as reduction in oocyte at 50 ppm relative to control. Type of test: functional. Further details: scale not given: the % may be the effect or the level left. The method in brief:
(§1)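 Expanded Mini-Assay Coccidiosis (ExMAC) in chickens infected with E. tenella, E. acervulina, E. mitis and E. maxima. Compound given in the feed at the stated ppm. Efficacy for each species is scored 0 to 4 from the percent oocyst reduction relative to an untreated control. Where a compound was tested more than once, all values are reported.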

For test [2], the system named is Eimeria tenella. In words: Anticococcidal activity against Eimeria tenella in Chick assessed as reduction in oocyte at 50 ppm relative to control. Type of test: functional. The arrangement: scale not given: the % may be the effect or the level left. Summed up:
as §1

Test [3] relates to Eimeria maxima. Briefly: Anticococcidal activity against Eimeria maxima in Chick assessed as reduction in oocyte at 50 ppm relative to control. Format: functional. Further details: scale not given: the % may be the effect or the level left. Summed up:
as §1

For test [4], the system named is Eimeria mitis. Briefly: Anticococcidal activity against Eimeria mitis in Chick assessed as reduction in oocyte at 50 ppm relative to control. Format: functional. Further details: scale not given: the % may be the effect or the level left. The method in brief: as §1
Test [5] addresses cGMP-dependent protein kinase (Eimeria tenella, UniProt Q8MMZ8). Briefly: Inhibition of Eimeria tenella cGMP-dependent protein kinase by Ten_K assay. The method in brief:
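Ten_K (Tenella Kinase) assay measuring inhibition of E. tenella PKG enzyme activity. Result expressed as the concentration giving 50% inhibition (IC50, nM). Where a compound was tested more than once, all values are reported.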

Test [6] concerns Eimeria mitis. In words: Anticococcidal activity against Eimeria mitis in Chick assessed as reduction in oocyte at 25 ppm relative to control. Type of test: functional. The arrangement: scale not given: the % may be the effect or the level left. The method in brief: as §1
Test [7] has as its system Eimeria acervulina. Briefly: Anticococcidal activity against Eimeria acervulina in Chick assessed as reduction in oocyte at 1.25 ppm relative to control. Type of test: functional. Further details: scale not given: the % may be the effect or the level left. Summed up: as §1
Test [8] has as its system Eimeria acervulina. In words: Anticococcidal activity against Eimeria acervulina in Chick assessed as reduction in oocyte at 6.25 ppm relative to control. Type of test: functional. The arrangement: scale not given: the % may be the effect or the level left. The method in brief: as §1
In test [9] the test system is Eimeria tenella. Briefly: Anticococcidal activity against Eimeria tenella in Chick assessed as reduction in oocyte at 1.25 ppm relative to control. Further details: scale not given: the % may be the effect or the level left. Format: functional. Summed up: as §1
Test [10] has as its system Eimeria mitis. In words: Anticococcidal activity against Eimeria mitis in Chick assessed as reduction in oocyte at 1.25 ppm relative to control. Type of test: functional. Further details: scale not given: the % may be the effect or the level left. The method in brief: as §1
For test [11], the system named is Eimeria tenella. In words: Anticococcidal activity against Eimeria tenella in Chick assessed as reduction in oocyte at 6.25 ppm relative to control. Type of test: functional. The arrangement: scale not given: the % may be the effect or the level left. Summed up: as §1
Test [12] concerns Eimeria maxima. In words: Anticococcidal activity against Eimeria maxima in Chick assessed as reduction in oocyte at 1.25 ppm relative to control. Format: functional. The arrangement: scale not given: the % may be the effect or the level left. Summed up:
as §1

Test [13] has as its system Eimeria mitis. Briefly: Anticococcidal activity against Eimeria mitis in Chick assessed as reduction in oocyte at 6.25 ppm relative to control. Type of test: functional. Further details: scale not given: the % may be the effect or the level left. The method in brief:
as §1

In test [14] the test system is Eimeria tenella. Briefly: Anticococcidal activity against Eimeria tenella in Chick assessed as reduction in oocyte at 25 ppm relative to control. Format: functional. Further details: scale not given: the % may be the effect or the level left. Summed up: as §1
In test [15] the test system is Eimeria maxima. In words: Anticococcidal activity against Eimeria maxima in Chick assessed as reduction in oocyte at 25 ppm relative to control. Format: functional. Further details: scale not given: the % may be the effect or the level left. The method in brief:
as §1

In test [16] the test system is Eimeria maxima. Briefly: Anticococcidal activity against Eimeria maxima in Chick assessed as reduction in oocyte at 6.25 ppm relative to control. Further details: scale not given: the % may be the effect or the level left. Type of test: functional. The method in brief: as §1
For test [17], the system named is Eimeria acervulina. Briefly: Anticococcidal activity against Eimeria acervulina in Chick assessed as reduction in oocyte at 25 ppm relative to control. Format: functional. The arrangement: scale not given: the % may be the effect or the level left. Summed up:
as §1

For test [18], the target named is cGMP-dependent protein kinase (Eimeria tenella) (UniProt Q8MMZ8). Briefly: Inhibition of Eimeria tenella cGMP-dependent protein kinase at 100 nM by Ten_K assay.
The subject of test [19] is Eimeria mitis. Briefly: Anticococcidal activity against Eimeria mitis in Chick assessed as reduction in oocyte at 12.5 ppm relative to control. Type of test: functional. Further details: scale not given: the % may be the effect or the level left. Summed up:
as §1

Test [20] relates to Eimeria acervulina. Briefly: Anticococcidal activity against Eimeria acervulina in Chick assessed as reduction in oocyte at 12.5 ppm relative to control. The arrangement: scale not given: the % may be the effect or the level left. Format: functional. The method in brief:
as §1

Test [21] relates to Eimeria maxima. In words: Anticococcidal activity against Eimeria maxima in Chick assessed as reduction in oocyte at 12.5 ppm relative to control. The arrangement: scale not given: the % may be the effect or the level left. Type of test: functional. The method in brief: as §1
The subject of test [22] is Eimeria tenella. Briefly: Anticococcidal activity against Eimeria tenella in Chick assessed as reduction in oocyte at 12.5 ppm relative to control. Type of test: functional. Further details: scale not given: the % may be the effect or the level left. The method in brief: as §1
The subject of test [23] is Eimeria tenella. Briefly: Anticococcidal activity against Eimeria tenella in Chick assessed as reduction in oocyte at 3.13 ppm relative to control. Format: functional. The arrangement: scale not given: the % may be the effect or the level left. The method in brief: as §1
The subject of test [24] is Eimeria acervulina. In words: Anticococcidal activity against Eimeria acervulina in Chick assessed as reduction in oocyte at 3.13 ppm relative to control. Type of test: functional. The arrangement: scale not given: the % may be the effect or the level left. Summed up: as §1
Test [25] deals with Eimeria maxima. Briefly: Anticococcidal activity against Eimeria maxima in Chick assessed as reduction in oocyte at 3.13 ppm relative to control. Further details: scale not given: the % may be the effect or the level left. Format: functional. The method in brief:
as §1

The subject of test [26] is Eimeria mitis. Briefly: Anticococcidal activity against Eimeria mitis in Chick assessed as reduction in oocyte at 3.13 ppm relative to control. Type of test: functional. Further details: scale not given: the % may be the effect or the level left. The method in brief:
as §1

Chain of cGMP-dependent protein kinase (Q8MMZ8 whole entry): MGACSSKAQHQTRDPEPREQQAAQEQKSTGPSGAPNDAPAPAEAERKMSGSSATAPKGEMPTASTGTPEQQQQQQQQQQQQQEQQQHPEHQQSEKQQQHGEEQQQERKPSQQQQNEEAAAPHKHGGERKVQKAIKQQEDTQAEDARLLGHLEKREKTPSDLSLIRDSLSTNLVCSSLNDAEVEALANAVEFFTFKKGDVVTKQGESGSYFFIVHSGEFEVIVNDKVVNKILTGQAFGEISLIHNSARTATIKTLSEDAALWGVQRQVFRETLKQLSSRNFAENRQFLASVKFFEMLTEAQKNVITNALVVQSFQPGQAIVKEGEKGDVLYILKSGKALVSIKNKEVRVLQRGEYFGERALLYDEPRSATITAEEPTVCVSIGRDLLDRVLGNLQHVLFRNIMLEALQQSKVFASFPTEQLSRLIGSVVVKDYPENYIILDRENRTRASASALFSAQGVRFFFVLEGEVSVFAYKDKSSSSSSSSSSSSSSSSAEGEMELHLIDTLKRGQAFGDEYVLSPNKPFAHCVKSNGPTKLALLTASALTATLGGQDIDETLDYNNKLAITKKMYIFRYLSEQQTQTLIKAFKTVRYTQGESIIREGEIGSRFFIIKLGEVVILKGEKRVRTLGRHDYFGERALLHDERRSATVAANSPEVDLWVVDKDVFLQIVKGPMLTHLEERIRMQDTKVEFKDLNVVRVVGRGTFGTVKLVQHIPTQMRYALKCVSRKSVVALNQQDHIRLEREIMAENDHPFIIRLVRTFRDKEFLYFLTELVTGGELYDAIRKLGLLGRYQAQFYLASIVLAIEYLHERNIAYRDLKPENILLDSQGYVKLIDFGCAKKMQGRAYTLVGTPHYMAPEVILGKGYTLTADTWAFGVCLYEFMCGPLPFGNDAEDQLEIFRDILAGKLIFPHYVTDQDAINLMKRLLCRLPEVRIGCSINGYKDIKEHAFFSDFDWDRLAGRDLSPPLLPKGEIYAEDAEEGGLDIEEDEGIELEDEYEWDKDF
Chain of cGMP-dependent protein kinase (Eimeria tenella) (Q8MMZ8 2-1003 limits assumed): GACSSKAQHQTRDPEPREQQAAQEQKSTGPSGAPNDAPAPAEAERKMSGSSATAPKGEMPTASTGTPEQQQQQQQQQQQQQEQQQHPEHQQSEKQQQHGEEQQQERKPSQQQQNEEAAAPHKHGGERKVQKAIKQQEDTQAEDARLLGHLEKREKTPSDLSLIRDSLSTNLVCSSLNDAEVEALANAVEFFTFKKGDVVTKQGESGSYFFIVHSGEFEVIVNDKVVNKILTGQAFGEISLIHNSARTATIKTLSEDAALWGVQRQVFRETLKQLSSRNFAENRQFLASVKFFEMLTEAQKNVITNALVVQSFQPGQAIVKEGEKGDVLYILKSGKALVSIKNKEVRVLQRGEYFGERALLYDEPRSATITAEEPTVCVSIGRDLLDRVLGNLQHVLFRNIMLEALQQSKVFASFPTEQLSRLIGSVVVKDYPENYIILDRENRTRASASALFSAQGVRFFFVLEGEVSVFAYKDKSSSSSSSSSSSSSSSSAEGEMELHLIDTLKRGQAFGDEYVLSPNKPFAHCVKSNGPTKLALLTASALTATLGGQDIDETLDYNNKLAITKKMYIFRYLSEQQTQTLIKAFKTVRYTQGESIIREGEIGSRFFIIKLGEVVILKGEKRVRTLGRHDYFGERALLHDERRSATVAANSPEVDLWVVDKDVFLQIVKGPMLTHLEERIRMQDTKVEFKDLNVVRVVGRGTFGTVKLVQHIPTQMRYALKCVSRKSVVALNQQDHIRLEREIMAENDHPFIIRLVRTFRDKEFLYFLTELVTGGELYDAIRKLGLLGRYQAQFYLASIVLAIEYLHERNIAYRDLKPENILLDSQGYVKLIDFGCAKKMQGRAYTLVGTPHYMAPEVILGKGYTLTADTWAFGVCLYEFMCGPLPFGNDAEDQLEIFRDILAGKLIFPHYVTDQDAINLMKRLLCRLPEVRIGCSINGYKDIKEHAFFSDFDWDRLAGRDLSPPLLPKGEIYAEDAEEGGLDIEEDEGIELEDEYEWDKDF

`CCCCNc1nccc(-c2c(-c3ccc(F)cc3)nc3cc(CN(C)C)ccn23)n1`: the Activity in the test on Eimeria acervulina [1], in the test on Eimeria tenella [2], in the test with Eimeria maxima [3] and with Eimeria mitis [4] was below 50% throughout. In test [5], the IC50 – broadly, the concentration that inhibits the measured activity by half – turned out to be 2.14 nM.

In the case of `CN(C)Cc1ccn2c(-c3nc(N)ncc3F)c(-c3ccc(F)cc3)nc2c1`, the Activity with Eimeria mitis [6] is on record as 50%; with Eimeria acervulina [7], 100%; in the test on Eimeria acervulina [8] it was 50%; in the test with Eimeria tenella [9], 80%; with Eimeria mitis [10], below 50%; in the test on Eimeria tenella [11] it was 80%. The Activity in the test on Eimeria maxima [12] was below 50%; in the test on Eimeria mitis [13] it was below 50%; with Eimeria tenella [14], 80%; in the test with Eimeria maxima [15] it was 100%; in the test with Eimeria maxima [16] it was below 50%; in the test on Eimeria acervulina [17], 100%. For the same molecule, 0.23 nM corresponded to half-maximal inhibition in [5] (IC50).

As to `CN(C)Cc1ccn2c(-c3ccnc(NS(=O)(=O)Cc4ccccc4)n3)c(-c3ccc(F)cc3)nc2c1`, the Activity with Eimeria mitis [6], in the test on Eimeria tenella [14], in the test with Eimeria maxima [15] and in the test with Eimeria acervulina [17] was below 50% each time. Moreover, the inhibition – broadly, the percentage by which the read-out fell short of the control – in test [18] worked out at 40%.

Turning to `CN(C)Cc1ccn2c(-c3ccnc(NCC4CC4)n3)c(-c3ccc(F)cc3)nc2c1`, the Activity in the test on Eimeria mitis [6] is 80%; with Eimeria acervulina [8] it was 80%; in the test with Eimeria mitis [19] it was 80%; in the test on Eimeria tenella [11] it was below 50%; in the test on Eimeria acervulina [20], 80%; in the test with Eimeria maxima [21], 80%. The Activity with Eimeria mitis [13] is recorded as below 50%; in the test with Eimeria tenella [14] it was 80%; with Eimeria maxima [15] it was 80%; in the test with Eimeria maxima [16] it was 80%; in the test on Eimeria acervulina [17], 80%; in the test with Eimeria tenella [22], 80%. In [5], this molecule showed an IC50 of 0.064 nM.

Consider `CN(C)Cc1ccn2c(-c3ccnc(NC4CCC4)n3)c(-c3ccc(F)cc3)nc2c1`, for which the Activity in the test with Eimeria mitis [6] is 80%; in the test with Eimeria acervulina [8], below 50%; with Eimeria mitis [19] it was 50%; in the test on Eimeria tenella [11], 80%; with Eimeria acervulina [20] it was 80%; in the test on Eimeria maxima [21] it was 80%. Also, the Activity is below 50% in the test with Eimeria mitis [13]; 80% in the test with Eimeria tenella [14]; 80% with Eimeria maxima [15]; 50% in the test with Eimeria maxima [16]; 80% in the test with Eimeria acervulina [17]; 80% in the test with Eimeria tenella [22]. The same molecule registered an IC50 in test [5] of 0.22 nM.

`COCCNc1nccc(-c2c(-c3ccc(F)cc3)nc3cc(CN(C)C)ccn23)n1`: the Activity in the test with Eimeria mitis [6] was below 50%; with Eimeria acervulina [8], below 50%; in the test on Eimeria mitis [19] it was below 50%; with Eimeria tenella [11], below 50%; in the test on Eimeria acervulina [20] it was 80%; with Eimeria maxima [21], 80%. Also, the Activity in the test with Eimeria mitis [13] is below 50%; in the test on Eimeria tenella [14], 80%; with Eimeria maxima [15], 80%; in the test with Eimeria maxima [16], 50%; with Eimeria acervulina [17], 80%; in the test on Eimeria tenella [22], 80%. Further, in test [5], the half-maximal inhibitory concentration (IC50) came to 0.25 nM.

Consider `CN(C)Cc1ccn2c(-c3ccnc(N)n3)c(-c3c(F)cc(F)cc3F)nc2c1`, for which the Activity in the test with Eimeria mitis [6] is listed as below 50%; with Eimeria tenella [23], 50%; with Eimeria acervulina [24], below 50%; in the test on Eimeria acervulina [8], 50%; with Eimeria mitis [19], below 50%; in the test on Eimeria maxima [25], 80%. Besides, the Activity in the test on Eimeria tenella [11] is below 50%; in the test on Eimeria acervulina [20], 80%; in the test with Eimeria maxima [21], 80%; in the test on Eimeria mitis [13], 50%; with Eimeria tenella [14], 80%; in the test on Eimeria maxima [15] it was 100%. Besides, the Activity turned out to be 50% in the test on Eimeria maxima [16], 50% in the test with Eimeria mitis [26], 80% in the test on Eimeria acervulina [17] and 80% in the test on Eimeria tenella [22]. This molecule also came in with an IC50 in [5] of 0.52 nM.

In the case of `CN(C)Cc1ccn2c(-c3ccnc(NC(=O)C4CCC4)n3)c(-c3ccc(F)cc3)nc2c1`, the Activity is given as 80% in the test on Eimeria mitis [6]; below 50% in the test with Eimeria acervulina [8]; 80% with Eimeria mitis [19]; 80% in the test with Eimeria tenella [11]; below 50% in the test on Eimeria acervulina [20]; 80% with Eimeria maxima [21]. The Activity in the test on Eimeria mitis [13] was below 50%; with Eimeria tenella [14], 80%; in the test with Eimeria maxima [15] it was 80%; in the test on Eimeria maxima [16], below 50%; in the test on Eimeria acervulina [17], 80%; in the test with Eimeria tenella [22] it was 80%. This molecule showed an IC50 in test [5] of 0.27 nM.
